Measured values reported in ChEMBL document CHEMBL4765231 (J Med Chem, 2016).
pEC50, pIC50: −log10 of the molar value. In brackets after ≈: the same amount, converted by molar mass. Activity calls are given as the source filed them. The calls are words filed in the database; no cut-off is given here.

Columns and labels:
[1] = Inhibition of late sodium current channel (unknown origin) at 25 Hz frequency by whole cell patch clamp technique; details: Homo sapiens
[2] = Solubility of compound in water; type: physicochemical
NaV1.1 = NaV1.1 (Homo sapiens, UniProt P35498); experiment: Inhibition of NaV1.1 (unknown origin) expressed in cells assessed as inhibition of peak INa current at 10 uM at 25 Hz frequency by whole-cell patch clamp method relative to control; type: cell-based; details: cells expressing NaV1.1
Procedure, shortened: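 Whole-cell manual patch clamp on non-cardiac NaV1.x channels, run at room temperature. Series resistance was compensated 90% so the command potential was reached within microseconds.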

[3] = Metabolic stability in human microsomes assessed as half life; type: ADME, Microsome
[4] = Metabolic stability in rat microsomes assessed as half life; type: ADME, Microsome
[5] = Metabolic stability in dog microsomes assessed as half life; type: ADME, Canis lupus familiaris, Microsome
Oryctolagus cuniculus [6] = organism: Oryctolagus cuniculus; experiment: Cardioprotective activity in New Zealand White rabbit heart assessed as reversal of ATX-II induced late sodium current prolongation in change in duration of monophasic action potential at 90 percent repolarization at 1 uM by electrocardiographic analysis relative to control; type: functional
NaV1.5 [7] = target: T1, NaV1.5 (Homo sapiens, UniProt Q14524); experiment: Inhibition of human NaV1.5 expressed in HEK293 cells assessed as inhibition of peak sodium current measured at frequency 3 Hz at -20 mV resting membrane potential at 1 uM by electrophysiology assay relative to control; type: cell-based; details: HEK293 cells expressing human NaV1.5
Homo sapiens [8] = organism: Homo sapiens; experiment: Inhibition of late sodium current channel (unknown origin) at 1 uM at 25 Hz frequency by whole cell patch clamp technique relative to control
Oryctolagus cuniculus [9] = experiment: (§1) Cardioprotective activity in New Zealand rabbit model of LAD coronary artery occlusion-induced ischemia-reperfusion injury assessed as inhibition of ST segment elevation intravenously administered with compound for 30 mins followed by induction of ischemia for 15 mins and subsequent reperfusion for 15 mins by electrocardiographic analysis; type: functional
[10] = Ratio of drug concentration in brain to plasma of coronary artery occlusion-induced ischemia-reperfusion injury rabbit model intravenously administered with compound for 30 mins measured by LC-MS/MS analysis; type: ADME, Oryctolagus cuniculus; details: brain and plasma, iv, read-out: BPR
NaV1.5 [11] = target: T1, NaV1.5; experiment: Inhibition of human NaV1.5 expressed in HEK293 cells assessed as inhibition of peak sodium current measured at frequency 3 Hz at -120 mV resting membrane potential at 0.3 uM by electrophysiology assay relative to control; details: HEK293 cells expressing human NaV1.5
NaV1.5 [12] = target: T1, NaV1.5; experiment: Inhibition of human NaV1.5 expressed in HEK293 cells assessed as inhibition of peak sodium current measured at frequency 3 Hz at -20 mV resting membrane potential at 3 uM by electrophysiology assay relative to control; type: cell-based; details: HEK293 cells expressing human NaV1.5
Homo sapiens [13] = organism: Homo sapiens; experiment: Inhibition of L-type calcium channel (unknown origin)
Oryctolagus cuniculus [14] = organism: Oryctolagus cuniculus; experiment: Cardioprotective activity in New Zealand White rabbit heart assessed as reversal of ATX-II induced late sodium current prolongation in change in duration of monophasic action potential at 90 percent repolarization by electrocardiographic analysis relative to control; type: functional, tissue-based
Oryctolagus cuniculus [15] = organism: Oryctolagus cuniculus; experiment: Cardioprotective activity in New Zealand rabbit heart assessed as reversal of ATX-II induced late sodium current increase in QT interval by electrocardiographic analysis; type: functional
Oryctolagus cuniculus [16] = organism: Oryctolagus cuniculus; experiment: as §1, with “at 12 uM” for “intravenously administered with compound”; type: functional; details: 1 h, time 60 min
[17] = target: Sodium channel protein type 1 subunit alpha (Homo sapiens, UniProt P35498); experiment: Inhibition of peak NaV1.1 (unknown origin) at 10 uM at 10 Hz frequency by manual patch clamp technique
Procedure, shortened: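 Whole-cell manual patch clamp at room temperature, with series resistance compensated 90%.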

[18] = Inhibition of peak sodium current (unknown origin) by manual patch clamp method; set-up: species or system Homo sapiens
Oryctolagus cuniculus [19] = organism: Oryctolagus cuniculus; experiment: Cardioprotective activity in rabbit assessed as decrease in chemically-induced Torsades des Pointes at 14 uM by electrocardiographic analysis; type: functional; set-up: scale not given: the % may be the effect or the level left
Oryctolagus cuniculus [20] = organism: Oryctolagus cuniculus; experiment: as §1, with “at 0.28 uM” for “intravenously administered with compound”; type: functional; set-up: scale not given: the % may be the effect or the level left; details: time 60 min, 1 h
Oryctolagus cuniculus [21] = organism: Oryctolagus cuniculus; experiment: as §1, with “at 0.52 uM” for “intravenously administered with compound”; type: functional; set-up: scale not given: the % may be the effect or the level left; details: time 60 min, 1 h
[22] = Toxicity in New Zealand rabbit model of LAD coronary artery occlusion-induced ischemia-reperfusion injury assessed as effect on blood pressure at 0.28 to 0.52 uM; set-up: species or system Oryctolagus cuniculus; details: in vivo, dose 0.28-0.52 µM
[23] = Toxicity in New Zealand rabbit model of LAD coronary artery occlusion-induced ischemia-reperfusion injury assessed as effect on heart rate at 0.28 to 0.52 uM; set-up: species or system Oryctolagus cuniculus; details: in vivo, dose 0.28-0.52 µM
[24] = Toxicity in New Zealand rabbit model of LAD coronary artery occlusion-induced ischemia-reperfusion injury assessed as effect on ECG interval at 0.28 to 0.52 uM; set-up: species or system Oryctolagus cuniculus; details: in vivo, dose 0.28-0.52 µM
[25] = Toxicity in rabbit model of left circumflex artery ligation-induced ischemia assessed as increase in VT-VF at 1 mg/kg by electrocardiographic analysis; type: organism-based, Oryctolagus cuniculus; details: in vivo
[26] = Toxicity in rabbit model of left circumflex artery ligation-induced ischemia assessed as animal death at 1 mg/kg; type: organism-based, Oryctolagus cuniculus; details: in vivo

T1 sequence (Q14524 whole entry): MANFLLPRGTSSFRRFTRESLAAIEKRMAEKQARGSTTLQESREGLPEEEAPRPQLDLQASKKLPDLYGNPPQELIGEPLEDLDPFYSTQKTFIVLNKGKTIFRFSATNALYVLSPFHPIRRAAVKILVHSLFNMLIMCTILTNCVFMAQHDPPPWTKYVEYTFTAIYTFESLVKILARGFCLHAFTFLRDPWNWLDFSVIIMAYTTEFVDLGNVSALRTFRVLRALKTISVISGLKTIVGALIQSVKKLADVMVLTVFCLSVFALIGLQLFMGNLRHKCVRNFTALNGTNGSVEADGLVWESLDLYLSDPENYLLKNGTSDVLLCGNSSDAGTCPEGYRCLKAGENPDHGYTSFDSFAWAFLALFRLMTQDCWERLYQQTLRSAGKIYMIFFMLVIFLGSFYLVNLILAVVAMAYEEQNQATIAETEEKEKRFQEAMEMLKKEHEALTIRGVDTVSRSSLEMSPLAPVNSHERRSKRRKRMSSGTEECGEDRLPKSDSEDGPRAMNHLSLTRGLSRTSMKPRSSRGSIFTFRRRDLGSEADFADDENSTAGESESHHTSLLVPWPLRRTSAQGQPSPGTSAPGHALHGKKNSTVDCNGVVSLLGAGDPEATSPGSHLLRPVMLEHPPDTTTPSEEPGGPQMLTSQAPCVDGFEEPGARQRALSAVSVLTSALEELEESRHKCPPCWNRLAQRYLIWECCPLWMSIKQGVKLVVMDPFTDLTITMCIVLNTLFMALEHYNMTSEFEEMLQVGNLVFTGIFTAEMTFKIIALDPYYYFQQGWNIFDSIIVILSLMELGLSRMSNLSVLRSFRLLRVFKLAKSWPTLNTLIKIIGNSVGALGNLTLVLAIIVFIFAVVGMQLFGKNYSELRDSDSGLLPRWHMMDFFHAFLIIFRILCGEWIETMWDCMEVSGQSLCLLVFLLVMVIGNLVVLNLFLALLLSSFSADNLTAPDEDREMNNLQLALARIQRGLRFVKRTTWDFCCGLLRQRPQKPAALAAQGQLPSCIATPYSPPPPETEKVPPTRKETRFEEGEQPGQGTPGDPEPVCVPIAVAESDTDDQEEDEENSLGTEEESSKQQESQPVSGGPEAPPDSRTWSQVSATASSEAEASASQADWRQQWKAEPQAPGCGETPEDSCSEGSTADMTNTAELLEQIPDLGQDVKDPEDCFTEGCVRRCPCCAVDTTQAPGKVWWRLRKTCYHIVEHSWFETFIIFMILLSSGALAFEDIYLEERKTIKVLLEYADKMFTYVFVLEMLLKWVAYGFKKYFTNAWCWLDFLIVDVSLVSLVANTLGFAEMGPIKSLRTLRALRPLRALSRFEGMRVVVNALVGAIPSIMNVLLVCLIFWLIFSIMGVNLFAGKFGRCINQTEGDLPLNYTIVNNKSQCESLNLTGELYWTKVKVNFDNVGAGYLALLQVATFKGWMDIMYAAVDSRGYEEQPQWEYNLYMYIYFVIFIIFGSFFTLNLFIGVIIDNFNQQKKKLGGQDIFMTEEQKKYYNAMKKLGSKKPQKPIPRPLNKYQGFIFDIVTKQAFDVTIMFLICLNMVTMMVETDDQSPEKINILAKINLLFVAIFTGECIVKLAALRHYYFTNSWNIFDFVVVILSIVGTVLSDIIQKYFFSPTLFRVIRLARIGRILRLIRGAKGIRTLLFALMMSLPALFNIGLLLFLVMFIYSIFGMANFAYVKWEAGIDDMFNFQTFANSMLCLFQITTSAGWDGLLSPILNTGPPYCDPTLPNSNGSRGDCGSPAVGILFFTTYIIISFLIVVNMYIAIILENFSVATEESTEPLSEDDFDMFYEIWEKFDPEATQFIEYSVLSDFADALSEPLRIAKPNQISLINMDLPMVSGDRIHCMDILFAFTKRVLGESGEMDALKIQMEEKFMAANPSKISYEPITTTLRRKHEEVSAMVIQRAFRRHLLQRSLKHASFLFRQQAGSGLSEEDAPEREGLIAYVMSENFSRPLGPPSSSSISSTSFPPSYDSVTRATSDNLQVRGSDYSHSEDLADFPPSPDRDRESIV

Structure (SMILES)	pIC50 [1]	inhibition at 10 µM (NaV1.1) [%]	half-life [3] [h]	half-life [4] [h]	half-life [5] [h]	inhibition (Homo sapiens [8]) [%]	also measured
O=C1c2cc(-c3ccc(C(F)(F)F)cc3)ccc2CCN1Cc1ncccn1	5.68	15	5.07	5.9	5.33	–	solubility [2]: 28 µM (≈ 10.7 µg/mL); Activity (Oryctolagus cuniculus [6]): 25%
CC(=O)Nc1ccnc(CN2CCOc3ccc(-c4ccc(OC(F)(F)F)cc4)cc3C2=O)n1	–	–	–	–	–	6	–
O=c1c2cc(-c3ccc(C(F)(F)F)cc3)ccc2nnn1Cc1nnc(C2CC2)o1	–	–	–	–	–	51	pEC50 (Oryctolagus cuniculus [9]): 6.01; Kp at 0.5 h [10]: 0.86
O=C1c2cc(-c3cccc(C(F)(F)F)c3)ccc2OCCN1Cc1ncccn1	5.52	–	–	–	–	–	–
O=C1c2cc(-c3ccc(OC(F)(F)F)cc3)ccc2OCCN1Cc1ncccc1F	6.80	82	2.48	1.48	3.23	–	inhibition at 0.3 µM (NaV1.5 [11]): 23%
O=C1c2cc(-c3ccc(Cl)cc3)ccc2OCCN1Cc1ncccn1	5.79	31	3.23	1.6	1.05	–	Activity (Oryctolagus cuniculus [6]): 68%; inhibition at 3 µM (NaV1.5 [12]): 17%
O=C1c2cc(-c3ccccc3)ccc2OCCN1Cc1ncccn1	–	–	–	–	–	18	–
COc1ccccc1OCC(O)CN1CCN(CC(=O)Nc2c(C)cccc2C)CC1 (stereo unspecified) [RANOLAZINE]	–	–	–	–	–	–	pEC50 (Oryctolagus cuniculus [9]): 5.10; inhibition (Homo sapiens [13]): inactive; pIC50 (Oryctolagus cuniculus [14]): 4.80; Activity (Oryctolagus cuniculus [15]): Active; inhibition in vivo at 12 µM (Oryctolagus cuniculus [16]): 60%; inhibition (INH) [17]: Not Active; pIC50 [18]: 3.37; Activity (Oryctolagus cuniculus [19]): 60%
COc1ccc(-c2ccc3c(c2)C(=O)N(Cc2ncccn2)CCO3)cc1	–	–	–	–	–	13	–
O=C1c2cc(-c3ccc(C(F)(F)F)cc3)ccc2OCCN1Cc1ncccn1	5.97	60	5.8	3.52	6.18	–	pEC50 (Oryctolagus cuniculus [9]): 6.52; Activity (Oryctolagus cuniculus [9]; time 60.0 min): Dose-dependent effect; solubility [2]: 87 µM (≈ 34.7 µg/mL); Activity (Oryctolagus cuniculus [6]): 62%; inhibition at 3 µM (NaV1.5 [12]): 27%; Activity (Oryctolagus cuniculus [20]): 38%; Activity (Oryctolagus cuniculus [21]): 88%; Activity [22]: Non-Toxic; Activity [23]: Non-Toxic; Activity [24]: Non-Toxic
O=C1c2cc(-c3ccc(OC(F)(F)F)cc3)ccc2OCCN1CCc1ncccn1	6.00	67	0.467	0.467	1.55	–	inhibition at 3 µM (NaV1.5 [12]): 13%
Nc1ccnc(CN2CCOc3ccc(-c4ccc(OC(F)(F)F)cc4)cc3C2=O)n1	5.61	52	–	–	–	–	inhibition at 3 µM (NaV1.5 [12]): 37%
COc1ccnc(CN2CCOc3ccc(-c4ccc(OC(F)(F)F)cc4)cc3C2=O)n1	6.01	60	6.58	4.52	1.45	–	inhibition at 1 µM (NaV1.5 [7]): 27%
CC(=O)Nc1cc(OC(F)(F)F)ccc1-c1ccc2c(c1)C(=O)N(Cc1ncccn1)CCO2	–	–	–	–	–	4	–
Cc1noc(Cn2ncc3ccc(-c4ccc(OC(F)(F)F)cc4)cc3c2=O)n1	–	–	–	–	–	39	Kp at 0.5 h [10]: 4.4
O=C1c2cc(-c3ccc(OC(F)(F)F)c(Cl)c3)ccc2OCCN1Cc1ncccn1	6.11	33	6.55	5.63	–	–	Activity (Oryctolagus cuniculus [6]): 23%; inhibition at 3 µM (NaV1.5 [12]): 15%
O=C(NCC1CCCCN1)c1cc(OCC(F)(F)F)ccc1OCC(F)(F)F (stereo unspecified) [FLECAINIDE]	–	–	–	–	–	–	Activity [25]: Toxic; Activity [26]: Toxic
O=C1c2cc(-c3ccc(OC(F)F)cc3)ccc2OCCN1Cc1ncccn1	–	–	–	–	–	13	–
O=C1c2cc(-c3ccccc3OC(F)(F)F)ccc2OCCN1Cc1ncccn1	–	–	–	–	–	26	–
O=C1c2cc(-c3cccc(OC(F)(F)F)c3)ccc2OCCN1Cc1ncccn1	5.69	18	4.95	4.9	0.717	–	Activity (Oryctolagus cuniculus [6]): 29%; inhibition at 3 µM (NaV1.5 [12]): 3%

Further lines, with some results ahead:

pIC50 [1]	inhibition at 10 µM (NaV1.1) [%]	half-life [3] [h]	half-life [4] [h]	half-life [5] [h]	inhibition (Homo sapiens [8]) [%]	Structure (SMILES)	also measured
5.79	23	5.5	1.63	1.92	–	O=C1c2cc(-c3ccc(Cl)c(F)c3)ccc2OCCN1Cc1ncccn1	Activity (Oryctolagus cuniculus [6]): 58%; inhibition at 1 µM (NaV1.5 [7]): 8%
6.30	67	2.5	1.15	2.78	–	O=C1c2cc(-c3ccc(OC(F)(F)F)cc3)ccc2OCCN1Cc1ccccn1	solubility [2]: < 1 µM
–	–	–	–	–	48	Cc1noc(Cn2cnc3ccc(-c4ccc(OC(F)(F)F)cc4)cc3c2=O)n1	Kp at 0.5 h [10]: 15
–	–	–	–	–	3	CS(=O)(=O)c1ccc(-c2ccc3c(c2)C(=O)N(Cc2ncccn2)CCO3)cc1	–
–	–	–	–	–	17	O=C1c2cc(-c3ccc(C(F)F)cc3)ccc2OCCN1Cc1ncccn1	–
5.89	35	4.02	5.13	2.6	–	O=C1c2cc(-c3ccc(OC(F)(F)F)cc3F)ccc2OCCN1Cc1ncccn1	Activity (Oryctolagus cuniculus [6]): 39%; inhibition at 3 µM (NaV1.5 [12]): 37%
5.64	23	6.58	2.5	2.62	–	O=C1c2cc(-c3ccc(OC(F)(F)F)cc3)ccc2CCN1Cc1ncccn1	solubility [2]: 60 µM (≈ 24 µg/mL); Activity (Oryctolagus cuniculus [6]): 6%
